Measurements taken from ChEMBL document CHEMBL4270630.

What was measured:
Influenza A virus [1] = assay: Antiviral activity against Influenza A virus A/PR/8/34(H1N1) infected in MDCK cells assessed as reduction in virus-induced cytopathic effect after 3 days by microscopic method; type: functional, organism-based, A/Puerto Rico/8/1934(H1N1); conditions: Influenza A virus, A/Puerto Rico/8/1934(H1N1), MDCK, 72 h
In short: (§1)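 Semi-confluent MDCK cells were infected at an MOI of 0.0004 PFU/cell in Ultra-MDCK infection medium with 2 μg/mL TPCK-trypsin, together with compounds. After 3 days at 35 °C, CPE was scored by microscopy and confirmed by MTS formazan viability. EC50 is the concentration giving 50% inhibition of virus-induced CPE. Values are means of two to five independent tests.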

Influenza A virus [2] = assay: Antiviral activity against Influenza A virus A/PR/8/34(H1N1) infected in MDCK cells after 3 days by MTS assay; type: functional, organism-based, A/Puerto Rico/8/1934(H1N1); conditions: Influenza A virus, A/Puerto Rico/8/1934(H1N1), MDCK, 72 h; in short: as §1
Influenza A virus [3] = assay: Antiviral activity against Influenza A virus A/Virginia/ATCC3/2009(H1N1pdm) infected in MDCK cells assessed as reduction in virus-induced cytopathic effect after 3 days by microscopic method; type: functional, organism-based, Influenza A virus (A/Virginia/03/2009(H1N1)); conditions: 72 h; in short: as §1
Influenza A virus [4] = assay: Antiviral activity against Influenza A virus A/Virginia/ATCC3/2009(H1N1pdm) infected in MDCK cells after 3 days by MTS assay; type: functional, organism-based, Influenza A virus (A/Virginia/03/2009(H1N1)); conditions: 72 h; in short: as §1
H3N2 subtype [5] = assay: Antiviral activity against Influenza A virus A/HK/7/87(H3N2) infected in MDCK cells assessed as reduction in virus-induced cytopathic effect after 3 days by microscopic method; type: functional, organism-based; conditions: A/Hong Kong/7/1987(H3N2), 72 h; in short: as §1
H3N2 subtype [6] = assay: Antiviral activity against Influenza A virus A/HK/7/87(H3N2) infected in MDCK cells after 3 days by MTS assay; type: functional, organism-based; conditions: A/Hong Kong/7/1987(H3N2), 72 h; in short: as §1
Influenza B virus [7] = assay: Antiviral activity against Influenza B virus B/Ned/537/05 infected in MDCK cells assessed as reduction in virus-induced cytopathic effect after 3 days by microscopic method; type: functional, organism-based; conditions: B/Ned/537/05, MDCK, 72 h
In short: (§2)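 Semi-confluent MDCK cells were infected at an MOI of 0.0004 PFU/cell in Ultra-MDCK infection medium with 2 μg/mL TPCK-trypsin, together with compounds. After 3 days at 35 °C, CPE was scored by microscopy and confirmed by MTS formazan viability. Values are means of two to five independent tests.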

Influenza B virus [8] = assay: Antiviral activity against Influenza B virus B/Ned/537/05 infected in MDCK cells after 3 days by MTS assay; type: functional, organism-based; conditions: B/Ned/537/05, MDCK, 72 h; in short: as §2
MDCK = assay: (§3) Cytotoxicity against MDCK cells assessed as reduction in cell viability after 3 days by MTS assay; type: cell-based, Canis lupus familiaris; conditions: dog, mdck, 72 h
[9] = Cytotoxicity against MDCK cells assessed as alteration in cell morphology after 3 days by microscopic method; type: cell-based, Canis lupus familiaris; conditions: dog
In short: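 Mock-infected MDCK cells were treated with compounds in parallel with the antiviral assay, 3 days at 35 °C. MCC is the concentration causing minimal change in cell morphology by microscopy. CC50 is the 50% cytotoxic concentration by MTS formazan viability assay.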

[10] = Selectivity index, ratio of MCC for MDCK cells to EC50 for Influenza A virus A/PR/8/34(H1N1) infected in MDCK cells assessed as reduction in virus-induced cytopathic effect by microscopic method; type: toxicity, cell-based; conditions: dog, read-out: Selectivity Index
In short: (§4)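 Selectivity index is MCC divided by EC50. MCC comes from microscopy of mock-infected MDCK cells. EC50 comes from microscopic scoring of virus-induced CPE in MDCK cells infected at an MOI of 0.0004 PFU/cell with TPCK-trypsin. Both readings were taken after 3 days at 35 °C.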

[11] = Selectivity index, ratio of MCC for MDCK cells to EC50 for Influenza A virus A/Virginia/ATCC3/2009(H1N1pdm) infected in MDCK cells assessed as reduction in virus-induced cytopathic effect by microscopic method; type: toxicity, cell-based; conditions: dog, read-out: Selectivity Index; in short: as §4
[12] = Selectivity index, ratio of MCC for MDCK cells to EC50 for Influenza A virus A/HK/7/87(H3N2) infected in MDCK cells assessed as reduction in virus-induced cytopathic effect by microscopic method; type: toxicity, cell-based; conditions: dog, read-out: Selectivity Index; in short: as §4
[13] = Selectivity index, ratio of MCC for MDCK cells to EC50 for Influenza B virus B/Ned/537/05 infected in MDCK cells assessed as reduction in virus-induced cytopathic effect by microscopic method; type: toxicity, cell-based; conditions: dog, read-out: Selectivity Index; in short: as §4
[14] = Selectivity index, ratio of MCC for MDCK cells to EC50 for Influenza B virus B/HK/05/72 infected in MDCK cells assessed as reduction in virus-induced cytopathic effect by microscopic method; type: toxicity, cell-based; conditions: dog, read-out: Selectivity Index; in short: as §4
Human coronavirus 229E [15] = assay: Antiviral activity against Human coronavirus 229E infected in HEL299 cells assessed as reduction in virus induced cytopathic effect after 5 days by microscopic method; type: functional, organism-based; conditions: HEL 299, 120 h
In short: (§5)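 Confluent HEL 299 cells in medium with 2% FCS were exposed to HCoV-229E (100 CCID50/well) together with compounds and held for 5 days at 35 °C. EC50 (CPE reduction) and MCC (minimal morphology change) were determined by microscopy. SI is MCC/EC50.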

[16] = Cytotoxicity against HEL299 cells assessed as changes in cell morphology after 5 days by microscopic method; type: cell-based, HEL 299; conditions: human; in short: as §5
Human coronavirus 229E [17] = assay: Antiviral activity against Human coronavirus 229E infected in human A549 cells assessed as reduction in virus RNA level after 3 days by qRT-PCR method; type: functional; conditions: A549, 72 h
In short: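 Confluent A549 cells were infected with HCoV-229E in 2% FCS medium with compounds present. The inoculum was removed at 1 h and compounds were kept on at 35 °C. Supernatants were harvested at day 3, lysed at 75 °C for 10 min, and viral genome copies counted by one-step qRT-PCR.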

[18] = Cytotoxicity against human A549 cells assessed as changes in cell morphology after 3 days by microscopic method; type: cell-based
In short: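 Mock-infected A549 cells were incubated with compounds for 3 days. MCC is the concentration causing minimal change in cell morphology by microscopy.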

[19] = Selectivity index, ratio of MCC for HEL299 cells to EC50 for Human coronavirus 229E infected in HEL299 cells; type: toxicity, cell-based; conditions: read-out: Selectivity Index; in short: as §5
Influenza A virus [20] = assay: Antiviral activity against Influenza A virus A/PR/8/34(H1N1) GFP-fused pseudotyped lentiviral particle expressing H1-HA/N1-NA infected in MDCK cells assessed as inhibition of pseudoparticle entry at 10 uM after 3 days by flow cytometry relative to control; type: functional; conditions: A/Puerto Rico/8/1934(H1N1), 72 h
In short: (§6)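 MDCK cells were seeded at 7500/well and one day later were exposed to compounds plus GFP lentiviral pseudoparticles bearing A/PR/8/34 H1-HA and N1-NA, with HA0 activated by trypsin. After 3 days the cells were trypsinized, fixed in paraformaldehyde and analysed for GFP by flow cytometry. Entry inhibition was taken as the reduction in GFP signal. Data are the mean ± SEM of four independent experiments.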

Influenza A virus [21] = assay: Antiviral activity against Influenza A virus A/PR/8/34(H1N1) GFP-fused pseudotyped lentiviral particle expressing H1-HA/N1-NA infected in MDCK cells assessed as inhibition of pseudoparticle entry at 2 uM after 3 days by flow cytometry relative to control; type: functional; conditions: A/Puerto Rico/8/1934(H1N1), 72 h; in short: as §6
Influenza B virus [22] = assay: Antiviral activity against Influenza B virus B/HK/05/72 infected in MDCK cells assessed as reduction in virus-induced cytopathic effect after 3 days by microscopic method; type: functional, organism-based; conditions: B/Hong Kong/05/1972, MDCK, 72 h; in short: as §1
Influenza B virus [23] = assay: Antiviral activity against Influenza B virus B/HK/05/72 infected in MDCK cells after 3 days by MTS assay; type: functional, organism-based; conditions: B/Hong Kong/05/1972, MDCK, 72 h; in short: as §1
[24] = as §3; type: cell-based, Canis lupus familiaris; conditions: dog, MDCK cells

Row | SMILES | EC50 (Influenza A virus [1]) | EC50 (Influenza A virus [2]) | EC50 (Influenza A virus [3]) | EC50 (Influenza A virus [4]) | EC50 (H3N2 subtype [5]) | EC50 (H3N2 subtype [6]) | EC50 (Influenza B virus [7]) | EC50 (Influenza B virus [8]) | CC50 (MDCK) | MCC at 72 h [9] | EC50 (Human coronavirus 229E [15]) | MCC at 120 h [16] | EC90 (Human coronavirus 229E [17]) | EC99 (Human coronavirus 229E [17]) | MCC at 72 h [18] | selectivity ratio [19] | inhibition at 2 µM (Influenza A virus [21]) | also measured
1 | CCCCSC1=C(SCCCC)C(=O)N(CCOCCOCCOCCOCc2cn(C3C(=O)N[C@@H]4Cc5ccc(c(Cl)c5)Oc5cc6cc(c5O)Oc5ccc(cc5Cl)[C@@H](O[C@@H]5O[C@H](CO)[C@@H](O)[C@H](O)[C@H]5NC(C)=O)[C@H]5NC(=O)[C@H](NC(O)[C@@H]6NC(=O)[C@@H](NC4=O)c4cc(O)cc(c4)Oc4cc3ccc4O)c3ccc(O)c(c3)-c3c(O)cc(O)cc3[C@H](C(=O)O)NC5=O)nn2)C1=O (stereo partly drawn) | 4.8 µM | 5.8 µM | 9.5 µM | 8.6 µM | 5.3 µM | 6 µM | 5.5 µM | 4.9 µM | > 100 µM | 100 µM | 8.9 µM | ≥ 100 µM | 8.6 µM | 29 µM | > 50 µM |  |  | selectivity ratio [10]: 16; selectivity ratio [11]: 16; selectivity ratio [12]: 16; selectivity ratio [13]: 16; selectivity ratio [14]: 16
2 | CCCCCCCCCCCCS(=O)(=O)N[C@H]1C(=O)N[C@@H]2Cc3ccc(c(Cl)c3)Oc3cc4cc(c3O)Oc3ccc(cc3Cl)[C@@H](O[C@@H]3O[C@H](CO)[C@@H](O)[C@H](O)[C@H]3NC(C)=O)[C@H]3NC(=O)[C@H](NC(O)[C@@H]4NC(=O)[C@@H](NC2=O)c2cc(O)cc(c2)Oc2cc1ccc2O)c1ccc(O)c(c1)-c1c(O)cc(O)cc1[C@H](C(=O)O)NC3=O (stereo partly drawn) | 0.4 µM | 0.8 µM | > 100 µM | 1.6 µM | < 0.8 µM | < 0.8 µM | < 0.8 µM | < 0.8 µM | 4.5 µM | 4 µM | 1.8 µM | 20 µM | 2.8 µM | 4.7 µM | 50 µM | 13 |  | 
3 | CCCCCCS(=O)(=O)N[C@H]1C(=O)N[C@@H]2Cc3ccc(c(Cl)c3)Oc3cc4cc(c3O)Oc3ccc(cc3Cl)[C@@H](O[C@@H]3O[C@H](CO)[C@@H](O)[C@H](O)[C@H]3NC(C)=O)[C@H]3NC(=O)[C@H](NC(O)[C@@H]4NC(=O)[C@@H](NC2=O)c2cc(O)cc(c2)Oc2cc1ccc2O)c1ccc(O)c(c1)-c1c(O)cc(O)cc1[C@H](C(=O)O)NC3=O (stereo partly drawn) | 8.6 µM | 9.6 µM | 8.9 µM | 9.1 µM | 8.3 µM | 8.9 µM | 8.9 µM | 10.3 µM | 54 µM | 100 µM | 1.5 µM | 20 µM |  |  |  | 11 |  | 
4 | CCCCCCCCCCOCc1cn(CCOCCOCCOCCOCc2cn([C@H]3C(=O)N[C@@H]4Cc5ccc(c(Cl)c5)Oc5cc6cc(c5O)Oc5ccc(cc5Cl)[C@@H](O[C@@H]5O[C@H](CO)[C@@H](O)[C@H](O)[C@H]5NC(C)=O)[C@H]5NC(=O)[C@H](NC(O)[C@@H]6NC(=O)[C@@H](NC4=O)c4cc(O)cc(c4)Oc4cc3ccc4O)c3ccc(O)c(c3)-c3c(O)cc(O)cc3[C@H](C(=O)O)NC5=O)nn2)nn1 (stereo partly drawn) | 1.6 µM | 1.5 µM | 1.8 µM | 1.8 µM | 1.6 µM | 1.3 µM | > 100 µM | < 0.8 µM | ≥ 82 µM | ≥ 20 µM |  |  |  |  |  |  | 56% | inhibition at 10 µM (Influenza A virus [20]): 92%
5 | CCCCCCCCO[C@@H]1[C@@H](OCCCCCCCC)[C@@H](OC)O[C@H](COCCOCCOCCOCCOCc2cn([C@H]3C(=O)N[C@@H]4Cc5ccc(c(Cl)c5)Oc5cc6cc(c5O)Oc5ccc(cc5Cl)[C@@H](O[C@@H]5O[C@H](CO)[C@@H](O)[C@H](O)[C@H]5NC(C)=O)[C@H]5NC(=O)[C@H](NC(O)[C@@H]6NC(=O)[C@@H](NC4=O)c4cc(O)cc(c4)Oc4cc3ccc4O)c3ccc(O)c(c3)-c3c(O)cc(O)cc3[C@H](C(=O)O)NC5=O)nn2)[C@H]1OCc1ccc(OC)cc1 (stereo partly drawn) | 0.8 µM | 1.2 µM | 1.4 µM | < 0.8 µM | 1.8 µM | 1.2 µM |  |  |  | 20 µM |  |  |  |  |  |  | 54% | EC50 (Influenza B virus [22]): > 100 µM; EC50 (Influenza B virus [23]): > 100 µM; CC50 at 72 h [24]: 11 µM
6 | CC(=O)N[C@H]1[C@H](O[C@@H]2c3ccc(c(Cl)c3)Oc3cc4cc(c3O)Oc3ccc(cc3Cl)C[C@H]3NC(=O)[C@H](NS(=O)(=O)c5ccc(C)cc5)c5ccc(O)c(c5)Oc5cc(O)cc(c5)[C@H](NC3=O)C(=O)N[C@H]4C(O)N[C@H]3C(=O)N[C@H]2C(=O)N[C@@H](C(=O)O)c2cc(O)cc(O)c2-c2cc3ccc2O)O[C@H](CO)[C@@H](O)[C@@H]1O (stereo partly drawn) | 9 µM | 11 µM | 30 µM | 32 µM | 41 µM | 19 µM | 11 µM | 12 µM | > 100 µM | 100 µM | 5.2 µM | ≥ 100 µM | 4.9 µM | 10 µM | > 50 µM | 19 |  | 
